From the RNAGym collection of RNA variant scans (doi:10.1038/nmeth.2970)

B1: NELF-E aptamer (parent)
chain: CCCAACGACUGCCGAGCGAGAUUACGCUUGAGCGCCCCACUGAGGAUGCCCACGGGCGAUUGGGGCACGG

Variants of: B1
Experiment: HiTS-RAP
Settings: with NELF-E (Drosophila)
Summary of the method: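 Aptamer DNA templates bearing a T7 promoter and a ter site were sequenced on an Illumina GAIIx flowcell. T7 RNA polymerase then transcribed them in situ, and GST-Tus halted transcription over 30 minutes at 37°C. After a 30-minute room-temperature equilibration with NELF-E-mOrange at 0.064 to 1000 nM in HEPES binding buffer, clusters were imaged, using only the first binding curve. Intensities normalised to sequencing intensity were averaged per sequence and fitted with weighted Hill fits to give Kd, retaining only fits whose variance stayed under 1,000,000.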

Variant	Kd [nM]
CCCUACGACUGCCGAGCGAGAUUACGCUUGAGCGCCCCACUGAGGAUGCCCACGGGCGAUUGGGACACGG [A4U G65A]	5.54
CCCAACGACUGCCGAGCGAGAGUACGCUUGAGCGCCCCACUGAGGAUGCCCACGGGCGAUUGGGGUACGG [U22G C66U]	5.67
CCCAACGACUGCCGAGCGAGAUGUCGCUUGAGCGCCCCACUGAGGAUGCCCACGGGCGAUUGGGGCACGG [U23G A24U]	6.08
CCCGACGACUGCCGAGCGAGAUUACGCUUGAGCGCCCAACUGAGGAUGCCCACGGGCGAUUGGGGCACGG [A4G C38A]	44.4
CCCAAGGACUGCCGAGCGAGAUUACGCUUGAGCGCCCCCCUGAGGAUGCCCACGGGCGAUUGGGGCACGG [C6G A39C]	24
CCCAAGGACUGCCGAGUGAGAUUACGCUUGAGCGCCCCACUGAGGAUGCCCACGGGCGAUUGGGGCACGG [C6G C17U]	6.03
CCCAACGACUGCCGAGCGAGAUUGCGCUUGAGCGCCCCACUGAGGAUGCCCACGGGCGAUUGGGUCACGG [A24G G65U]	6
CCCAACGACGGCCGUGCGAGAUUACGCUUGAGCGCCCCACUGAGGAUGCCCACGGGCGAUUGGGGCACGG [U10G A15U]	5.99
CCCAACGUCUGCCGAGCGAGAUUACGCUUGAGCGCCCCACUGAGGAUGCCCACGGGCGGUUGGGGCACGG [A8U A59G]	47.2
CCCAACGGCUGCCGAGCGAGAUGACGCUUGAGCGCCCCACUGAGGAUGCCCACGGGCGAUUGGGGCACGG [A8G U23G]	5.8
CCCGACGACUGCCGAGCGAGAUUACGCUUGAGCGCCCCACAGAGGAUGCCCACGGGCGAUUGGGGCACGG [A4G U41A]	73.6
CCCAACGGCUGCCGAGCGAGGUUACGCUUGAGCGCCCCACUGAGGAUGCCCACGGGCGAUUGGGGCACGG [A8G A21G]	6.28
CCCGACGACUGCCGAGCGAGAUUACGCUUGAGCGCCCCACUGAGGAUGCCCACGGACGAUUGGGGCACGG [A4G G56A]	9.42
CCCAGCGACUGCCGUGCGAGAUUACGCUUGAGCGCCCCACUGAGGAUGCCCACGGGCGAUUGGGGCACGG [A5G A15U]	7.04
CCCAACGACUGCCGAGCGAGAUGACGCUUGAGCGCCCCACUGAGGAUGCCCACGGGCGAUAGGGGCACGG [U23G U61A]	31
CCCAACGACUGCCGAGCGAGAUGACGCUUGAGCGCCCCACUGAGGAUGCCCACGGGCGAUCGGGGCACGG [U23G U61C]	67.8
CCCAACGAGUGCCGAGCGAGAUUACGCUUGAGCGCCCCACUGAGUAUGCCCACGGGCGAUUGGGGCACGG [C9G G45U]	5.69
CCCGACGACUGCCGAGCGAGAUUACGCUUGAGCGCCACACUGAGGAUGCCCACGGGCGAUUGGGGCACGG [A4G C37A]	12.3
CCCAACGACUGCGGAGCGAGAUUACGCUUGAGCGCCCCACUGAGGAUGCCCACGGUCGAUUGGGGCACGG [C13G G56U]	4.87
CCCAACGACUGCCGAGCGAGAUUACGCUUGAGCGCCCCACAGAGGAUGCCCACGGGCGAUUGGGGCUCGG [U41A A67U]	59.4

Variant	Kd [nM]
CCCAACGACUGCCGAGCGUGAGUACGCUUGAGCGCCCCACUGAGGAUGCCCACGGGCGAUUGGGGCACGG [A19U U22G]	6
CCCAACGACUGCCGAGCGAGAUUACGCUUGAGCGCCUCACGGAGGAUGCCCACGGGCGAUUGGGGCACGG [C37U U41G]	16.1
CCCUACGACUGCCGAGCGAGAUUACGCUUGAGCGCCCCACUGAGGAGGCCCACGGGCGAUUGGGGCACGG [A4U U47G]	6.26
CCCGACGACUGCCGAGCGAGAUUACGCUUGAGCGCCCCAGUGAGGAUGCCCACGGGCGAUUGGGGCACGG [A4G C40G]	6.29
CCCAACGGGUGCCGAGCGAGAUUACGCUUGAGCGCCCCACUGAGGAUGCCCACGGGCGAUUGGGGCACGG [A8G C9G]	5.53
CCCAACGACUGCCGAGCGAGAUUACGCUUGCGCGCCCCACUGAGGAUGCCCACGGGCGAUUGGGGCACGG [A31C]	4.61
CCCAACGACUGCCGAGCGAGAUUGCGCUUGAGCGCCCCACUGAGGAUGCCCACGGGCGAUUGGGGUACGG [A24G C66U]	5.38
CCCAACGACUUCCGAGCGAAAUUACGCUUGAGCGCCCCACUGAGGAUGCCCACGGGCGAUUGGGGCACGG [G11U G20A]	5.7
CCCGACGACUGCCGAGCGAGAUUACGCUUGAGCGCCCCACUGAGGAUGCCCACGGGCGACUGGGGCACGG [A4G U60C]	9.89
CCCAACGACUGCCGAGCGAGAGUACGCCUGAGCGCCCCACUGAGGAUGCCCACGGGCGAUUGGGGCACGG [U22G U28C]	8.17
CCCAACGGCUGCCGAGCGAGACUACGCUUGAGCGCCCCACUGAGGAUGCCCACGGGCGAUUGGGGCACGG [A8G U22C]	5.08
CCCAACGACUGCGGAGCGAGAUUACGCUUGAGCGCCCCACUGAGGAUGCCCACGUGCGAUUGGGGCACGG [C13G G55U]	7.38
CCCAACGACUGCGGAGCGAGAUUACGCUUGAGCGCCCCACUGAGGAUGCCCACGCGCGAUUGGGGCACGG [C13G G55C]	7.94
CCCGACGACUGCCGAGCGAGAUUACUCUUGAGCGCCCCACUGAGGAUGCCCACGGGCGAUUGGGGCACGG [A4G G26U]	7.06
CCCAACGACUGCCAAGCGAGGUUACGCUUGAGCGCCCCACUGAGGAUGCCCACGGGCGAUUGGGGCACGG [G14A A21G]	6.08
CCCAACGACUGCGGAGCGAGAUUACGCUUGAGCGCCCCACUGAGGAUGCCCAGGGGCGAUUGGGGCACGG [C13G C53G]	7.39
CCCAACGACUGCGGAGCGAGAUUACGCUUGAGCGCCCCACUGAGGAUGCCCAUGGGCGAUUGGGGCACGG [C13G C53U]	3.49
CCCAUCGACUGCCGAGCGAGGUUACGCUUGAGCGCCCCACUGAGGAUGCCCACGGGCGAUUGGGGCACGG [A5U A21G]	7.74
CCCAACUACUGCCGAGCGAGAUUACGCUCGAGCGCCCCACUGAGGAUGCCCACGGGCGAUUGGGGCACGG [G7U U29C]	6.86
